Results of several laboratories.
Protocols differ between the studies behind these lines.
Observed: cell growth or viability

CN(C)CCCOc1cc(NC(=O)c2cccc(C(=O)Nc3cc(OCCCN(C)C)c4ccccc4n3)n2)nc2ccccc12  IC50 (HT-1080; ATP luminescence; 72 h): 2600 nM
COc1cc(-c2ccc(-c3ccc(C(=N)N)nc3)s2)cc(OC)c1OC  GI50 (RXF 393): 2190 nM
FC1CCN(C2(CNCc3ccc(-c4ccccc4)o3)COC2)C1 (stereo not drawn)  viability (A 172; 30 µM; 48 h): 97.6%
Cc1cc(Nc2ncc(Cl)c(Nc3ccccc3S(=O)(=O)C(C)C)n2)c(OC(C)C)cc1C1CCNCC1  inhibition (NCI-H2228; MTT; 1 µg/mL; 72 h): 80%
Cc1cccc2cc(CNCC3(N4CCCC4)COC3)cnc12  viability (A 172; 30 µM; 48 h): 92.6%
NCCOc1cc(NC(=O)c2cc(OCc3c[nH]nn3)cc(C(=O)Nc3cc(OCCN)c4ccccc4n3)n2)nc2ccccc12  IC50 (HT-1080; ATP luminescence; 72 h): 13500 nM
Clc1ccccc1-c1ccc(CNCC2(N3CCCC3)COC2)o1  viability (A 172; 30 µM; 48 h): 70.6%
CC(C)C[C@H](NC(=O)[C@H](Cc1ccccc1)NC(=O)c1cnccn1)B(O)O  IC50 (A 172; ATP luminescence): 8.7 nM
Cc1ccc(C(CS(=O)(=O)c2ccccc2)=NNc2nc(C)c(N=Nc3cccc(C)c3)s2)cc1  viability (SK-MEL-23; MTT; 1.6 µM; 48 h): 59.5%
COc1ccc(-c2ccc(-c3ccc(C(=N)N)nc3)s2)cc1  GI50 (RXF 393): 1770 nM
Cc1ccc(C(CS(=O)(=O)c2ccccc2)=NNC2=NC(=O)C(=NNc3ccccc3)S2)cc1  viability (SK-MEL-23; MTT; 1.6 µM; 48 h): 42.9%
C[C@@H](Oc1cc(-c2cnn(C3CCNCC3)c2)cnc1N)c1c(Cl)ccc(F)c1Cl  inhibition (NCI-H2228; MTT; 0.2 µg/mL; 72 h): 64.4%
NC(=S)NN=C(CS(=O)(=O)c1ccccc1)c1ccc(F)cc1  viability (SK-MEL-23; MTT; 25 µM; 48 h): 45.4%
COc1cccc(Oc2ccccc2NC(=O)CNC(=O)c2cccc3ccccc23)c1  GI50 (RXF 393; SRB; 48 h): 166 nM
FC1CCN(C2(CNCc3ccc(-c4ccccc4Cl)o3)COC2)C1 (stereo not drawn)  viability (A 172; 30 µM; 48 h): 60.4%
Cc1ccc(C(CS(=O)(=O)c2ccccc2)=NN=C2N=C(c3ccc(Br)cc3)CS2)cc1  viability (SK-MEL-23; MTT; 1.6 µM; 48 h): 72.1%
c1cc2c(cc1CNCC1(N3CCCC3)COC1)OCCO2  viability (A 172; 30 µM; 48 h): 96.6%
Cc1ccc(C(CS(=O)(=O)c2ccccc2)=NNc2nc(-c3ccc(OCCCCOc4ccc(-c5csc(NN=C(CS(=O)(=O)c6ccccc6)c6ccc(C)cc6)n5)cc4)cc3)cs2)cc1  viability (SK-MEL-23; MTT; 6.3 µM; 48 h): 58.6%
